An excerpt weighted towards active compounds, which were near 9.2% of everything screened.
ERa SRC1 pot: ER-alpha (human) coactivator binding potentiation. P03372. TR-FRET ERalpha-LBD/SRC-Cy5 coactivator binding, 2 h; 100 = basal binding, no effect. coactivator binding (% of control), % at 25.6 µM. 86,000 tested, 1.3% active; in the data active = activity above about 200%;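 also: binding measured in presence of low estradiol as agonist stimulus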
H69AR inhibit: growth inhibitors of human H69AR lung tumor cells | 85,000 tested, 6% active | viability, % at 10 µM | AID 598 | H69AR lung tumor viability, ATP luminescence, 72 h; stronger effect = lower value;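 active = viability at or below 40%; inactive = viability above 40%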;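 also: multidrug resistant small cell line overexpressing MRP-1 efflux transporter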
Lung fibro prol: blocks proliferation of human lung fibroblasts; viability, % at 10 µM; LL 47 human lung fibroblast viability, ATP luminescence; stronger effect = lower value; AID 719; 85,000 tested, 1.1% active;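 active = viability at or below 50% in the single dose screen; inactive = viability above 50%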;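 also: compound exposure lasted 72 h before the ATP readout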
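Assay system: human lung fibroblast line LL 47, low passage. Input: 1,150 fibroblasts seeded per well. Times: overnight cell rest, 72 h compound treatment at 37 °C. Evaluation: % viability of median cell-only signal. Technique: luminescent ATP detection, CellTiter-Glo. Control set: cell-only wells, no compound.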
ERa SRC1 inh: blocks coactivator binding to human estrogen receptor alpha. P03372. TR-FRET ER-alpha LBD / SRC-1 peptide, estradiol-bound. inhibition, % at 25.6 µM. 86,000 tested, 1.7% active. AID 629; in the data active = inhibition above about 50%
ERb coact inh: ER-beta (human) coactivator binding inhibition; Q92731; TR-FRET ER-beta LBD / SRC1-Cy5 peptide binding; receptor agonist-loaded with 1 µM estradiol; inhibition, % at 25.6 µM; 86,000 tested, 1.3% active; AID 633;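 active = compounds whose percent inhibition of the receptor-coactivator binding signal exceeds about 50% in the single-dose screen, limit read from the data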
Target sequence (Q92731 whole entry, looked up, the tested form may be a part): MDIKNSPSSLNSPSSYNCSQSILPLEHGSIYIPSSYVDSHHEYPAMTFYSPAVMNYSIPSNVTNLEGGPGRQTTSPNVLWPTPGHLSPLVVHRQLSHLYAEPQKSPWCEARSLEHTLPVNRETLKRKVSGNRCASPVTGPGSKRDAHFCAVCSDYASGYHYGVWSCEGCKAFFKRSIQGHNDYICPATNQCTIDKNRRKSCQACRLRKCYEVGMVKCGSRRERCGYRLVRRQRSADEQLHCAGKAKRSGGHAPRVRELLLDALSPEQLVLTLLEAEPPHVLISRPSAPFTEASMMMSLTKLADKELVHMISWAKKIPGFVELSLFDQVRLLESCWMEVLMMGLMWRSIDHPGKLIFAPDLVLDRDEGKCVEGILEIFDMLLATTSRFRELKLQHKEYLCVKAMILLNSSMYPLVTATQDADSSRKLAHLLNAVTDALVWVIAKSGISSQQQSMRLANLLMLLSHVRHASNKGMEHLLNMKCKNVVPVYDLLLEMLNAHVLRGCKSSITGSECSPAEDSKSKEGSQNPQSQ
HUVEC inhibit: inhibitors of human endothelial cell proliferation | viability, % at 10 µM (by protocol) | HUVEC proliferation, CellTiter-Glo luminescence, 72 h; stronger effect = lower value | 86,000 tested, 1.1% active | AID 648;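 active = viability at or below 30%; inactive = viability above 30%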
Numbers stand for hits; [ ] = remark or other dose.

C=CCn1cc(C(=O)NCCCOCC)c(=O)c2cc(S(=O)(=O)N(CC)CC)ccc21 was read as ERa SRC1 pot inactive, H69AR inhibit inactive, Lung fibro prol inactive, ERa SRC1 inh inactive, ERb coact inh inactive and HUVEC inhibit inactive.
CCOC(=O)C1=C(CSc2nc3c(cc2C#N)CN(C)CC3)OC(N)=C(C#N)C1c1ccc(Cl)cc1 (configuration not stated) was read as ERa SRC1 pot inactive, H69AR inhibit 35.6, Lung fibro prol inactive, ERa SRC1 inh inactive, ERb coact inh inactive and HUVEC inhibit inactive.
`COc1ccc(-c2cn3c(C)c(C(=O)Nc4cccc(NC(C)=O)c4)sc3n2)cc1` gave ERa SRC1 pot inactive, H69AR inhibit 26, Lung fibro prol inactive, ERa SRC1 inh inactive, ERb coact inh inactive and HUVEC inhibit 23.
For COc1ccc(N2CC(C(=O)Nc3ccccc3C(=O)NCc3ccco3)CC2=O)cc1 (configuration not stated) the results were ERa SRC1 pot inactive, H69AR inhibit inactive, Lung fibro prol inactive, ERa SRC1 inh inactive, ERb coact inh inactive and HUVEC inhibit inactive.
Screening O=C(CSc1nc(-c2ccco2)cc(C(F)(F)F)n1)NCCc1ccccc1 returned ERa SRC1 pot inactive, H69AR inhibit inactive, Lung fibro prol inactive, ERa SRC1 inh inactive, ERb coact inh inactive and HUVEC inhibit inactive.
For C=CCSC(=C(C#N)C#N)c1cc2c([nH]1)CCCC2 the results were ERa SRC1 pot inactive, H69AR inhibit 1.3, Lung fibro prol 7.4, ERa SRC1 inh inactive, ERb coact inh inactive and HUVEC inhibit 17.
For Cc1ccc(C(=O)CN2CCC(NC(=O)C3CCCCC3)CC2)cc1 the results were ERa SRC1 pot 604.7[fluorescence artefact?], H69AR inhibit inactive, Lung fibro prol inactive, ERa SRC1 inh inactive, ERb coact inh inactive and HUVEC inhibit inactive.
`CCOC(=O)c1cn2c3c(c(F)c(F)cc3c1=O)SC(N1CCOCC1)=N2` gave ERa SRC1 pot inactive, H69AR inhibit inactive, Lung fibro prol inactive, ERa SRC1 inh inactive, ERb coact inh inactive and HUVEC inhibit inactive.
`CC1CCC(NC(=O)c2ccc3nc[nH]c3c2)CC1` (configuration not stated) gave ERa SRC1 pot inactive, H69AR inhibit inactive, Lung fibro prol inactive, ERa SRC1 inh inactive, ERb coact inh inactive and HUVEC inhibit inactive.
For Cc1ccc(NC(=O)CN2C(=O)S/C(=C\c3ccc(-c4cccc(C(=O)O)c4C)o3)C2=O)cc1 the results were ERa SRC1 pot 250[fluorescence artefact?], H69AR inhibit inactive, Lung fibro prol inactive, ERa SRC1 inh inactive, ERb coact inh inactive and HUVEC inhibit inactive.
`Cc1cc(C)n(-c2nc3ccccc3nc2Nc2ccc3c(c2)OCO3)n1` gave ERa SRC1 pot inactive, H69AR inhibit inactive, Lung fibro prol inactive, ERa SRC1 inh inactive, ERb coact inh inactive and HUVEC inhibit inactive.
Screening COCCn1c(C)cc(C(=O)CSc2nc3ccccc3o2)c1C returned ERa SRC1 pot inactive, H69AR inhibit inactive, Lung fibro prol inactive, ERa SRC1 inh inactive, ERb coact inh inactive and HUVEC inhibit 25.4.
For CCOC(=O)C1CCN(S(=O)(=O)c2c(C)n[nH]c2C)CC1 the results were ERa SRC1 pot inactive, H69AR inhibit inactive, Lung fibro prol inactive, ERa SRC1 inh inactive, ERb coact inh inactive and HUVEC inhibit inactive.
`CC(Cc1ccccc1)NC(=O)CSc1nc2nc3c(cc2c(=O)n1-c1ccccc1)COC(C)(C)C3` (configuration not stated) gave ERa SRC1 pot inactive, H69AR inhibit inactive, Lung fibro prol inactive, ERa SRC1 inh inactive, ERb coact inh inactive and HUVEC inhibit inactive.
`N#Cc1c(NCCN)nc(-c2ccccc2)c2c1CCCC2` gave ERa SRC1 pot inactive, H69AR inhibit 6.0, Lung fibro prol inactive, ERa SRC1 inh inactive, ERb coact inh inactive and HUVEC inhibit inactive.
O=C(Nc1nnc(-c2ccco2)s1)C1CCN(S(=O)(=O)c2ccc(Cl)cc2)CC1 was read as ERa SRC1 pot 410.5[fluorescence artefact?], H69AR inhibit inactive, Lung fibro prol inactive, ERa SRC1 inh inactive, ERb coact inh inactive and HUVEC inhibit inactive.
Screening CCOC(=O)C1CCN(C(=O)C2CCN(c3nc4ccc(OC)cc4s3)CC2)CC1 returned ERa SRC1 pot inactive, Lung fibro prol inactive, ERa SRC1 inh inactive, ERb coact inh 91[fluorescence artefact?] and HUVEC inhibit inactive.

Compound activity from PubChem BioAssay.
